# RAD54 branch: inhibitors of human RAD54 branch migration | Q92698 | RAD54 Holliday junction branch migration, FAM/BHQ fluorescence | inhibition, % at 10.4 µM | 360,000 compounds, 0.14% hits | AID 602329;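 active = mean normalized replicate activity at least 40 and at least half of replicates scoring 40 or more; inconclusive = only one of the two criteria met; inactive = mean below 40 and under half of replicates reaching 40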;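 also: 0% = median of neutral control wells and 100% = median of positive control wells; inhibitors cause a drop in the FAM fluorescence signal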
# AF4-AF9 inh: inhibitors of human MLL-AF4/AF9 interaction | P42568 | AlphaScreen, biotin-AF4 peptide binding to FLAG-AF9 | inhibition, % at 10 µM | 350,000 compounds, 0.47% hits;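 active = every replicate reaching a set inhibition limit, whatever the replicate mean, cut at about 25% in these data; inconclusive = mean inhibition reaches that limit but some replicates miss it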;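 also: 0% = plate neutral control median and 100% = total signal loss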
# XiGFP reactiv: reactivates the inactive X chromosome in mouse fibroblasts. XiGFP mouse fibroblasts, % GFP-positive cells imaging, 3 d; cells co-treated with 5-aza-dC sensitizer; scaled so ellipticine positive control = 100%. activation, % at 7.58 µM. 360,000 compounds, 0.055% hits. AID 743238;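 active = mean normalized replicate activation at least 10% and every replicate at or above 10%; inconclusive = only one of the two criteria met; inactive = mean below 10% and not all replicates reach 10%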;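 also: 0% = median of on-plate neutral control wells and 100% = ellipticine 6 µM median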
#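 Assay system: SV40-immortalized XiGFP fibroblast cells, line 68-5-11; buffer or medium: DMEM plus 5-aza-dC sensitizer; compound: one concentration, pinned; timing: compounds 3 days, fix/stain 15 min at room temperature; benchmarks: positive control ellipticine, 6 µM final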
# S100A4 MyoIIA: inhibitors of human S100A4 binding to myosin IIA peptide | P26447 | 360,000 compounds, 0.14% hits | inhibition, % at 10.7 µM | S100A4/TAMRA-MyoIIA peptide fluorescence polarization;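 active = mean inhibition of at least 70% across replicates, with every replicate also reaching that level; inconclusive = mean inhibition reaches 70% but some replicates fall short; inactive = mean inhibition below 70%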
# Target sequence (P26447 whole entry, looked up): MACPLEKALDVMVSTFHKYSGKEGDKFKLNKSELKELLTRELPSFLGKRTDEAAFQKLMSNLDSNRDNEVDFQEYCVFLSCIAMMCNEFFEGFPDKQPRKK
#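 assay system = human S100A4 monomer with TAMRA-labelled myosin IIA peptide | also added = labelled myosin peptide probe, 5 nM | incubation = 5 min between mix addition and reading | control set = DMSO and TFP controls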
# RAD52 inh: RAD52 (human) annealing inhibition. 360,000 compounds, 0.46% hits. inhibition, % at 18.7 µM. recombinant RAD52 DNA annealing, FRET fluorescence. P43351;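 active = every replicate showing at least 50% inhibition; inconclusive = mean inhibition at least 50% but not in every replicate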
# Target sequence (P43351 whole entry, looked up): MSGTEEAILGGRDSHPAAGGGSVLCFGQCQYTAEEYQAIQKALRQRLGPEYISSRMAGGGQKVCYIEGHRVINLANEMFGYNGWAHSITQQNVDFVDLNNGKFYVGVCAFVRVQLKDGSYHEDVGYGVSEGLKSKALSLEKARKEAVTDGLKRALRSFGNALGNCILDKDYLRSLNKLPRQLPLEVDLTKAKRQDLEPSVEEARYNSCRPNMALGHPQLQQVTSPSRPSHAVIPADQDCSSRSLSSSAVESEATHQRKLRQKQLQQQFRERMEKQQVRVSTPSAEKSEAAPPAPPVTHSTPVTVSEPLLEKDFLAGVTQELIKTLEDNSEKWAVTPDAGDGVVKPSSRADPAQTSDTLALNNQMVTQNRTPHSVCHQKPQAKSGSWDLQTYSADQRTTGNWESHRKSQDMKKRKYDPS
# Casp6 inh: caspase-6 (human) enzyme inhibition; 350,000 compounds, 0.53% hits; P55212; purified caspase-6, Z-VEID-R110 cleavage fluorescence; inhibition, % at 12.5 µM;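 active = mean inhibition across replicates at least about 35%, with every replicate also reaching that limit, limit read from the data; inconclusive = only one of the two criteria met; inactive = neither criterion met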;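 also: 0% = median of neutral control wells and 100% = no fluorescence left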
# DNA binder FP: DNA binding artifact in RAD52 counter-screen | 1,000 compounds, 8% hits | Salmon sperm DNA/acridine orange FP displacement | AID 652128 | AC50, µM | shares compounds with RAD52 inh;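 active = fitted half-maximal concentration for signal loss at or below twice the highest dose tested, in every separate run, actives reach about 64 µM in these data; inconclusive = runs disagree, or flat partial signal loss, or poor fit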
# An asterisk follows results filed as active; i = inactive; ? = inconclusive; . = not tested or not shown. Compounds with a hit are over-represented: about 1.3% of the library has one in this group of screens.
SMILES,RAD54 branch,AF4-AF9 inh,XiGFP reactiv,S100A4 MyoIIA,RAD52 inh,Casp6 inh,DNA binder FP
CCN(CC)CCN(C(=O)c1ccc2ccccc2c1)c1nc2cc3c(cc2s1)OCO3,-2,5,0,2,61*,-3,i
Cc1cccc(-c2n[nH]c(=S)n2/N=C/C=C/c2ccco2)c1,-1,2,0,-1,0,7,.
C[N+]1(CC(=O)NNc2c3ccccc3nc3ccccc23)CCOCC1,.,-8,1,-1,101*,-3,9µM*
CC(C)NC(=O)Nc1ccc2c(c1)CC(=O)N([C@@H](C)CO)C[C@@H](C)[C@@H](CN(C)C(=O)NC1CCCCC1)O2,-2,1,0,-1,-5,4,.
Cc1ccc2c(=O)c(CN3CCCCCC3)c(C)[nH]c2c1C,-17,3,0,-7,44,-49,i
C[C@H](CO)N1C[C@H](C)[C@@H](CN(C)C(=O)Nc2ccccc2)OCCCC[C@H](C)Oc2ccc(NC(=O)Nc3ccc(C(F)(F)F)cc3)cc2C1=O,.,.,0,.,.,.,.
CCCCCCCOC(=O)C[N+](C)(C)CCOC1CC2CCC1(C)C2(C)C (stereo not given),.,13,0,6,85*,-44,i
O=C(Cc1cccnc1)N1CC2(C1)[C@H](c1ccccc1)[C@@H](CO)N2C(=O)C1CCCCC1,.,-1,0,0,-16,0,.
CN1CCN(c2ccc(Nc3ccnc4cc(Cl)ccc34)cc2)CC1,53*,15,0,-11,88*,-10,i
CC(C)NC(=O)N1C[C@H]2[C@@H](c3ccccc31)[C@@H](CO)N2Cc1ccc(Cl)cc1,4,0,0,-1,-17,0,.
Cc1ccc2sc(N(CCCN(C)C)C(=O)c3ccc(S(=O)(=O)N(C)C4CCCCC4)cc3)nc2c1C,9,12,0,1,61*,-10,i
COc1ccc(N2CCN(c3nc4c(c(=O)n(C)c(=O)n4C)n3Cc3ccccc3)CC2)cc1,5,.,.,.,.,.,.
COc1cccc(CN2[C@H](CO)[C@H]3c4ccccc4N(C(=O)c4ccncc4)C[C@H]32)c1,2,-1,0,5,-2,3,.
CCn1c2ccccc2c2cc(CN3CCN(S(C)(=O)=O)CC3)ccc21,-2,.,0,.,.,.,.
O=C(CCn1nc(-c2ccc(Cl)cc2)ccc1=O)NCCCN1CCCCCC1,-18,.,.,-5,63*,-55,i
CCNC(=O)/C(C#N)=C/c1c(N2CCCCCC2)nc2c(C)cccn2c1=O,3,8,0,6,95*,5,i
CN1CCN(c2nc3cc(C(F)(F)F)ccc3n3cccc23)CC1,40,14,0,-3,67*,.,i
C[C@H]1CN([C@@H](C)CO)C(=O)c2cc(/C=C/c3ccccc3)cnc2O[C@@H]1CN(C)Cc1ccccc1F,-17,25,0,3,-12,-2,.
COc1ccc2c3c(n(C)c2c1)[C@H](CO)NCC31CN(Cc2ccc(Cl)cc2)C1,.,.,0,.,.,.,.
COc1cc(OC)nc(Nc2nc(C(N)CCc3ccccc3)cs2)n1 (stereo not given),13,6,0,1,62*,1,i
CC(=O)N1CC(=O)N2[C@@H](CO)[C@H](c3ccc(-c4ccc(C#N)cc4)cc3)[C@@H]2C1,.,.,0,.,.,.,.
COc1cc(C(=O)NC2CCN(C)CC2)ccc1Nc1ncc2c(n1)N(CCc1ccccc1)CCC(=O)N2C,33,9,0,0,81*,-32,i
CC(C)(C)NCC(O)CON=C1c2ccccc2-c2ccccc21 (stereo not given),.,14,0,-7,55*,-3,i
O=C(c1ccco1)N(CCCN1CCOCC1)c1nc(-c2ccc(Cl)cc2)cs1,2,.,.,.,.,.,.
CCOc1ccc(N(CC(=O)Nc2ccccc2Cl)S(C)(=O)=O)cc1,10,-1,0,3,-12,2,.
SMILES,RAD54 branch,AF4-AF9 inh,XiGFP reactiv,S100A4 MyoIIA,RAD52 inh,Casp6 inh,DNA binder FP
CCn1c2ccccc2c2cc(CN3CCN(Cc4cc(OC)ccc4O)CC3)ccc21,5,0,0,4,54*,-2,i
NCc1cc2c3c(c1)CCCN3CCC2,55*,51*,0,13,80*,-179,?
CCN(CC)CCNC(=O)CCc1c(C)nc2c(c(C)nn2-c2ccc(C)c(C)c2)c1C,27,7,0,-8,6,-24,i
Cc1cc(N2CCNC[C@@H]2C)ccc1N1CCS(=O)(=O)CC1,.,.,0,0,-38,-7,.
CC(C)C#Cc1cnc2c(c1)C(=O)N([C@H](C)CO)C[C@H](C)[C@H](CN(C)C(=O)c1ccc3c(c1)OCO3)O2,4,-3,0,5,21,-1,.
Cc1ccc(-c2c[n+](CC(=O)Nc3nc(-c4ccc(F)cc4)cs3)c3n2CCC3)cc1,41,17,0,4,58*,12,i
COCC(=O)O[C@]1(CCN(C)CCCc2nc3ccccc3[nH]2)CCc2cc(F)ccc2[C@@H]1C(C)C,22,11,0,-17,54*,7,i
COc1cccc(-c2ccc(C3[C@@H]4CN(Cc5ccccn5)C[C@H]3N4)cc2)c1 (stereo not given in full),.,.,0,.,.,.,.
O=C1NC(=O)/C(=C/c2ccc(-c3cc(C(=O)O)ccc3Cl)o2)S1,-14,-4,0,-2,-26,5,.
CCOC(=O)c1c(CSCc2ccccc2)oc2ccc(O)c(CN(C)C)c12,24,23,0,0,61*,2,i
COc1cccc(-c2nc(N3CCN(C)CC3)c3ccccc3n2)c1O,.,20,0,3,87*,-2,?
O=C(C[C@H]1C=C[C@H](NC(=O)C2CCOCC2)[C@H](CO)O1)Nc1ccc(-c2ccccc2)cc1,1,1,0,6,3,-6,.
CN1C(=O)c2cc(NC(=O)C3CCCCC3)ccc2OC[C@@H]2O[C@@H](CC(=O)NC3CCCC3)CC[C@H]21,0,-2,0,-7,-7,-1,.

# Assay outcomes: PubChem BioAssay, Broad Institute
